Reference: ChEMBL document CHEMBL1149269, “Novel 2-(substituted phenyl)benzimidazole derivatives with potent activity against IgE, cytokines, and CD23 for the treatment of allergy and asthma” (J Med Chem, 2004)
The source made the active and inactive calls. The calls are words filed in the database; no cut-off is given here.

Tests used:
[1] = Ex vivo inhibition of IgE production in spleen cells from antigen sensitized BALB/c mouse; assay type: functional, cell-based
Method in brief: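 BALB/c mice immunized with DNP-KLH plus alum; spleens taken 2 weeks later and cultured with antigen, with or without drug. Antigen-specific IgE in supernatants quantified by ELISA against a standard curve of DNP-specific mouse monoclonal antibody.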

Mus musculus [2] = experiment: Oral bioavailability in mouse at 40 mg/kg, po relative to AVP-13358; assay type: ADME, organism-based; details: in vivo
B-cell = experiment: Inhibition of IgE production in B lymphocytes from BALB/c mouse; assay type: functional, cell-based
Method in brief: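 B cells isolated from spleens of naive BALB/c mice, cultured 5 days with IL-4 (10 ng/mL) and anti-mouse CD40 antibody (100 ng/mL), with or without drug. IgE in supernatants quantified by ELISA against a standard curve of DNP-specific mouse monoclonal antibody.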

[3] = Suppression of CD23 expression in IL4 and anti-CD40 antibody sensitized mouse splenocytes; details: Splenocyte
T-cell [4] = experiment: Inhibition of IFN-gamma production in conA and anti-CD3 antibody sensitized BALB/c mouse spleen T lymphocytes; assay type: functional, tissue-based
[5] = Suppression of CD23 expression in IL4 and anti-CD40 antibody sensitized CD14-positive human peripheral blood lymphocytes; details: Lymphocyte
T-cell [6] = experiment: Inhibition of IL13 production in conA and anti-CD3 antibody sensitized BALB/c mouse spleen T lymphocytes; assay type: functional, tissue-based
[7] = Suppression of IL4 receptor alpha expression in IL4 and anti-CD40 antibody sensitized mouse splenocytes; details: Splenocyte
Mus musculus [8] = experiment: Protection against allergic response in ovalbumin sensitized BALB/c mouse assessed as inhibition of airway hyper-responsiveness at 5 mg/kg, po twice daily; assay type: functional, organism-based; design: dose 5 mg/kg
Method in brief: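 Female BALB/c mice sensitized i.p. with 10 µg OVA in 4 mg alum. At 2 weeks, OVA aerosol (2% in PBS) 20 min on 2 consecutive days with oral dosing twice daily for 3 days. 2 weeks later, OVA aerosol on 4 consecutive days with the same dosing. PBS-nebulized controls. Airway response to rising methacholine measured by whole-body plethysmography 1 day later.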

T-cell [9] = experiment: Inhibition of IL5 production in conA and anti-CD3 antibody sensitized BALB/c mouse spleen T lymphocytes; assay type: functional, tissue-based
T-cell [10] = experiment: Inhibition of IL4 production in conA and anti-CD3 antibody sensitized BALB/c mouse spleen T lymphocytes; assay type: functional, tissue-based

Row | Compound | Relative Bioavailability (Mus musculus [2]) | IC50 (B-cell) [nM] | IC50 [1] [nM] | also measured
1 | O=C(Nc1ccccn1)c1ccc2[nH]c(-c3ccc(NC(=O)C45C[C@@H]6C[C@H](C4)[C@@H](O)[C@@H](C6)C5)cc3)nc2c1 | < 0.1 | 8 | 1 | –
2 | O=C(Nc1ccccn1)c1ccc2[nH]c(-c3ccc(NC(=O)C45CC6CC(C4)C(=O)C(C6)C5)cc3)nc2c1 | 0.5 | 40 | 10 | –
3 | O=C(Nc1ccccn1)c1ccc2[nH]c(-c3ccc(NC(=O)C45CC6CC(CC(C6)C4)C5)cc3)nc2c1 | – | 8 | 3 | IC50 [3]: 40 nM; Activity (T-cell [4]): Active; IC50 [5]: 20 nM; IC50 (T-cell [6]): 30 nM; IC50 [7]: 100 nM; Activity (Mus musculus [8]): Active; IC50 (T-cell [9]): 30 nM; IC50 (T-cell [10]): 30 nM
4 | CC(=O)Nc1ccc(-c2nc3cc(C(=O)NC45CC6CC(CC(C6)C4)C5)ccc3[nH]2)cc1 | < 0.1 | 90 | 25 | –
5 | O=C(NC1CCCCC1)c1ccc2[nH]c(-c3ccc(NC(=O)C45CC6CC(CC(C6)C4)C5)cc3)nc2c1 | < 0.1 | 7 | 2 | –
6 | O=C(Nc1ccccn1)c1ccc2[nH]c(-c3ccc(NC(=O)C45C[C@@H]6C[C@H](C4)[C@H](O)[C@@H](C6)C5)cc3)nc2c1 | < 0.1 | 15 | 1 | –

These reach a lower IC50 (B-cell). Values come first.

Row | Relative Bioavailability (Mus musculus [2]) | IC50 (B-cell) [nM] | Compound | IC50 [1] [nM] | also measured
7 | < 0.1 | 2 | O=C(NC12CC3CC(CC(C3)C1)C2)c1ccc2[nH]c(-c3ccc(NC(=O)C45CC6CC(CC(C6)C4)C5)cc3)nc2c1 | 1 | –
8 | < 0.1 | 2 | O=C(Nc1ccc(-c2nc3cc(C(=O)NC45CC6CC(CC(C6)C4)C5)ccc3[nH]2)cc1)c1ccc(Cl)c(Cl)c1 | 0.4 | –
9 | 0.35 | 5 | CC(=O)OC12CC3CC(C1)CC(C(=O)Nc1ccc(-c4nc5cc(C(=O)Nc6ccccn6)ccc5[nH]4)cc1)(C3)C2 | 1 | –
